pEC50, pIC50: −log10 of the molar value. The source made the active and inactive calls. The calls are words filed in the database; no cut-off is given here.
How the values were obtained:
Karpas-1106P [1] = experiment: Induction of apoptosis in human KARPAS-1106P cells assessed as activation of caspase-3/7 incubated for 16 hrs; type: functional, cell-based
How it was run: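 SET-2 and Karpas 1106P cells were exposed to graded drug concentrations for 16 h. Apoptosis was read as caspase-3/7 activation.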

[2] = Cytotoxicity against human EPC cells derived from polycythemia vera patients assessed as inhibition of cell viability incubated for 48 hrs by CellTiterGlo assay; type: toxicity, cell-based
How it was run: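 Erythroid progenitors expanded from PBMCs of PV patients or normal volunteers using a 2-step protocol. On day 12 of expansion, cells were exposed to compound for 48 h and viability was read by CellTiter-Glo. Day-12 cells were phenotyped by CD71/CD235A flow staining.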

[3] = test system: Tyrosine-protein kinase JAK2 (Homo sapiens), O60674 [V617F]; conditions: HEL 92.1.7, dose 8-1000 nM, time 3.0 hrs
MV4-11 = experiment: Antiproliferative activity against human MV4-11 cells harboring FLT3-ITD mutant assessed as inhibition of cell viability incubated for 48 hrs by CellTiterGlo assay; type: functional, cell-based; conditions: MV4-11, 48 h
How it was run: (§1)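 Cells seeded at 30–50% confluency in 96-well plates, then treated the next day in triplicate at up to 10 μM for 48 h. Viability read by CellTiter-Glo luminescence. IC50 taken from fitted dose–response curves.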

SET-2 = experiment: Induction of cell cycle arrest in human SET2 cells expressing JAK2 V617F mutant assessed as accumulation of cells at G0/1 phase incubated for 24 hrs by PI staining based flow cytometry; type: functional
How it was run: (§2)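 Cells were fixed in 70% ice-cold ethanol and stained with propidium iodide, then analysed by flow cytometry for cell-cycle distribution.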

[4] = test system: Tyrosine-protein kinase JAK2 (Mus musculus), Q62120 [V617F]; experiment: Inhibition of JAK2 V617F mutant transfected in mouse BaF3 cells assessed as increased JAK2 phosphorylation at Y1007/8 at 8 to 1000 nM incubated for 3 hrs by Western blotting analysis; type: cell-based; conditions: dose 8-1000 nM
MOLM-13 = experiment: Antiproliferative activity against human MOLM-13 cells harboring FLT3-ITD mutant assessed as inhibition of cell viability incubated for 48 hrs by CellTiterGlo assay; type: functional, cell-based; conditions: MOLM-13, 48 h; how it was run: as §1
A2780 = experiment: Antiproliferative activity against human A2780 cells assessed as inhibition of cell viability incubated for 48 hrs by CellTiterGlo assay; type: functional, cell-based; conditions: A2780, 48 h; how it was run: as §1
[5] = Antiproliferative activity against mouse 32D cells harboring JAK2 assessed as inhibition of cell viability incubated for 48 hrs by CellTiterGlo assay; type: functional, cell-based; how it was run: as §1
[6] = target: Tyrosine-protein kinase JAK2 (Homo sapiens) (UniProt O60674); conditions: KARPAS-1106P, dose 8-1000 nM, time 3.0 hrs
COLO 205 = experiment: Antiproliferative activity against human COLO 205 cells assessed as inhibition of cell viability incubated for 48 hrs by CellTiterGlo assay; type: functional, cell-based; conditions: COLO 205, 48 h; how it was run: as §1
[7] = test system: Tyrosine-protein kinase JAK2 (Homo sapiens), O60674 [V617F]; conditions: SET2, dose 8-1000 nM, time 3.0 hrs
LNCaP = experiment: Antiproliferative activity against human LNCaP cells assessed as inhibition of cell viability incubated for 48 hrs by CellTiterGlo assay; type: functional, cell-based; how it was run: as §1
Karpas-1106P [8] = experiment: Induction of cell cycle arrest in human KARPAS-1106P cells expressing JAK2 assessed as decrease in accumulation of cells at S phase incubated for 24 hrs by PI staining based flow cytometry; type: functional; how it was run: as §2
SNU-475 = experiment: Antiproliferative activity against human SNU-475 cells assessed as inhibition of cell viability incubated for 48 hrs by CellTiterGlo assay; type: functional, cell-based; conditions: SNU-475, 48 h; how it was run: as §1
Mus musculus [9] = experiment: In vivo inhibition of JAK2 V617F mutant in SCID Beige mouse xenografted with human SET2 cells assessed as decreased STAT5 phosphorylation at Y694 at 75 to 150 mg/kg, po administered for 18 days and measured after 3 hrs by Western blotting analysis; type: functional, organism-based; conditions: dose 75-150 mg/kg, time 18.0 day
How it was run: (§3)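 Subcutaneous SET-2 tumors in SCID beige mice. Single oral doses of 75 or 150 mg/kg were given at about 300 mm3 tumor size; in the chronic arm, dosing ran for 18 days. Tumors were collected 3 h post-dose, lysed, and immunoblotted for pJAK2 (Y1007/8) and pSTAT5.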

[10] = target: Tyrosine-protein kinase JAK2 (Homo sapiens) (UniProt O60674); conditions: Jurkat, dose 8-1000 nM, time 3.0 hrs
MOLT-4 = experiment: Antiproliferative activity against human MOLT-4 cells assessed as inhibition of cell viability incubated for 48 hrs by CellTiterGlo assay; type: functional, cell-based; conditions: MOLT-4, 48 h; how it was run: as §1
Mus musculus [11] = experiment: In vivo inhibition of JAK2 V617F mutant in SCID Beige mouse xenografted with human SET2 cells assessed as decreased STAT5 phosphorylation at Y694 by immunoblotting analysis; type: functional, organism-based; conditions: dose 75-150 mg/kg, route po; how it was run: as §3
[12] = test system: Tyrosine-protein kinase JAK2 (Homo sapiens), O60674 [V617F]; conditions: SET2, dose 1000.0 nM, time 3.0 hrs
Mus musculus [13] = experiment: In vivo inhibition of JAK2 V617F mutant in SCID Beige mouse xenografted with human SET2 cells assessed as increased JAK2 phosphorylation at Y1007/8 by immunoblotting analysis; type: functional, organism-based; conditions: dose 75-150 mg/kg, route po; how it was run: as §3
SNU-387 = experiment: Antiproliferative activity against human SNU-387 cells assessed as inhibition of cell viability incubated for 48 hrs by CellTiterGlo assay; type: functional, cell-based; conditions: SNU-387, 48 h; how it was run: as §1

Sequence of Tyrosine-protein kinase JAK2 (Homo sapiens), O60674 [V617F] (O60674 whole entry V617F): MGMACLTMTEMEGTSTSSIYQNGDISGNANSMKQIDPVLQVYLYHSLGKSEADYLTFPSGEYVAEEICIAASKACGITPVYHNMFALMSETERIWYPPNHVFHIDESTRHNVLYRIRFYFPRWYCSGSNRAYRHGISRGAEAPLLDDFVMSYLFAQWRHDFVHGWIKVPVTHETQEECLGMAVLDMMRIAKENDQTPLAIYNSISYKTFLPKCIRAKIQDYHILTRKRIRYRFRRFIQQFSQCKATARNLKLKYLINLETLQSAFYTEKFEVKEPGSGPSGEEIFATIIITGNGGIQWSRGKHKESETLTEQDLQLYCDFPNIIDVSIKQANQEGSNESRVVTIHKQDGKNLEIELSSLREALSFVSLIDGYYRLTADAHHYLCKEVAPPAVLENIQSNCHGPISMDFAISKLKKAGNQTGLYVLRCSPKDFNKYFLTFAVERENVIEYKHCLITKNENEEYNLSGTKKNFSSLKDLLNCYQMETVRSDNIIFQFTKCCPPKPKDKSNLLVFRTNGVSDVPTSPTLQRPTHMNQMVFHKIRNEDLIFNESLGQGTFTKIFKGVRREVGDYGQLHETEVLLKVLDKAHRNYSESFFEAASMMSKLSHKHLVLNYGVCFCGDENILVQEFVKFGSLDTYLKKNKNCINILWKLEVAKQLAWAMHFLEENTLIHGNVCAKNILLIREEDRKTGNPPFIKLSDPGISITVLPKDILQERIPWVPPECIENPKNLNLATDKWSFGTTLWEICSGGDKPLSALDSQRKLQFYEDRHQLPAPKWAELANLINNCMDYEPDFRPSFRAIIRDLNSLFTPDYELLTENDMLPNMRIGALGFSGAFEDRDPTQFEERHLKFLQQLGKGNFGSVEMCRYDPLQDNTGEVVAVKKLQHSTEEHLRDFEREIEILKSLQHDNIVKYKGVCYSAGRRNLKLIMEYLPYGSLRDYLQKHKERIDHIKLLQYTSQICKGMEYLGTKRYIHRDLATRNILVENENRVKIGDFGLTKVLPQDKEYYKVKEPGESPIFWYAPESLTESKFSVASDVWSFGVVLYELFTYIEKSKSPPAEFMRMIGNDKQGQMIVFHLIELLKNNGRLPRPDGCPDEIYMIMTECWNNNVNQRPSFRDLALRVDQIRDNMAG
Sequence of Tyrosine-protein kinase JAK2 (Homo sapiens) (O60674 whole entry): as the sequence (O60674 whole entry V617F) above, with F617V counted along it
Sequence of Tyrosine-protein kinase JAK2 (Mus musculus), Q62120 [V617F] (Q62120 as listed by the source): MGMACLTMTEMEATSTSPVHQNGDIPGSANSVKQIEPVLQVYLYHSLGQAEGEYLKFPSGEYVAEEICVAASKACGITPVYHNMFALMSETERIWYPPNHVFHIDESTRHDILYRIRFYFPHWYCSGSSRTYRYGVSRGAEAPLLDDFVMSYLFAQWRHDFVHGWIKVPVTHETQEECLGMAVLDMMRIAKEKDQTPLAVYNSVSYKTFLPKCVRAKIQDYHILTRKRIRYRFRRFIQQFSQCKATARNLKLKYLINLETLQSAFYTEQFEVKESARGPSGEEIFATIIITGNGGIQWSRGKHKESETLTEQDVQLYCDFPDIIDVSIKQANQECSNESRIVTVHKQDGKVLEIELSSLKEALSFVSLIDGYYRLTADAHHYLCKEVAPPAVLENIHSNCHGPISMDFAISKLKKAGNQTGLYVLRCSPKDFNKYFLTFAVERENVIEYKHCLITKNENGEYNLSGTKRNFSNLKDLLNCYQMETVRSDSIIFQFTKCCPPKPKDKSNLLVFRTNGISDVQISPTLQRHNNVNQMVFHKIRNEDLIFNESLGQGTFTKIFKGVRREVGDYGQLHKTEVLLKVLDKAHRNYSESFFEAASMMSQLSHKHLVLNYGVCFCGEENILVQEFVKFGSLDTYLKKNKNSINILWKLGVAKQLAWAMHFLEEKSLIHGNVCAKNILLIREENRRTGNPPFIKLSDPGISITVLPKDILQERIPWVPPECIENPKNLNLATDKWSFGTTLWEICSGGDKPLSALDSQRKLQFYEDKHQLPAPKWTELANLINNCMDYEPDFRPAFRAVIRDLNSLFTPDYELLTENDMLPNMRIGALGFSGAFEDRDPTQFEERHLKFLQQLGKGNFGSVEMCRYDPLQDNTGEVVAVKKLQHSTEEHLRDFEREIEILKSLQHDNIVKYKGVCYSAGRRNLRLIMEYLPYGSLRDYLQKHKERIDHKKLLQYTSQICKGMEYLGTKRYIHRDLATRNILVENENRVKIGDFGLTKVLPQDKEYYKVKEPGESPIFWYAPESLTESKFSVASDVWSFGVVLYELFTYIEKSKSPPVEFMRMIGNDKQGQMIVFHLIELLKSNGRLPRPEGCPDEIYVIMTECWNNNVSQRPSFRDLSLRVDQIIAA

C1=N/C2=N/c3ccc(OCCN4CCCC4)c(c3)COC/C=C/COCc3cccc(c3)C(=C1)N2 [PACRITINIB]
Activity (Karpas-1106P [1]): Dose-Dependent Effect
pEC50 (Karpas-1106P [1]): 5.95
pIC50 [2]: 6.59
inhibition [3]: Dose-Dependent Effect
pIC50 (MV4-11): 7.33
Activity (SET-2): Dose-Dependent Effect
inhibition [4]: Active
pIC50 (MOLM-13): 7.17
pIC50 (A2780): 6.18
pIC50 [5]: 6.40
inhibition [6]: Active
pIC50 (COLO 205): 5.58
inhibition [7]: Dose-Dependent Effect
pIC50 (LNCaP): 6.04
Activity (Karpas-1106P [8]): Dose-Dependent Effect
pIC50 (SNU-475): 5.61
Activity (Mus musculus [9]): Active
inhibition [10]: Active
pIC50 (MOLT-4): 6.12
Activity (Mus musculus [11]): Dose-Dependent Effect
inhibition [12]: Active
Activity (Mus musculus [13]): Dose-Dependent Effect
pIC50 (SNU-387): 5.69

From ChEMBL document CHEMBL5705894, “SB1518, a novel macrocyclic pyrimidine-based JAK2 inhibitor for the treatment of myeloid and lymphoid malignancies” (Leukemia, 2011)
